Assay [1] concerns Enterococcus faecalis. Put plainly: Antibacterial activity against Enterococcus faecalis MGH-2 EF1-1. It counts as functional. A digest of the protocol:
(§1)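 MIC (μg/mL) by standard broth microtitration dilution following NCCLS M7-A5 for aerobically growing bacteria. Panel: Gram-negative E. coli MC4100 (wild-type) and E. coli Tol C (membrane efflux-pump deficient); Gram-positive Enterococcus faecalis, Staphylococcus aureus and Streptococcus pyogenes.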

Assay [2] in a line: Inhibition of Escherichia coli H560 DNA gyrase assessed as DNA cleavage.
Assay [3] deals with Streptococcus pyogenes. Put plainly: Antibacterial activity against Streptococcus pyogenes C-203 SP1-1. It counts as functional. A digest of the protocol:
as §1

For assay [4], the system named is Staphylococcus aureus. Put plainly: Antibacterial activity against Staphylococcus aureus UC-76 SA-1. It counts as functional. In a few lines: as §1
In assay [5] the test system is Escherichia coli. The experiment in a line: Antibacterial activity against membrane efflux-pump deficient Escherichia coli Tol C EC2549. In kind it is functional. A digest of the protocol:
as §1

The test system of assay [6] is Escherichia coli. The experiment in a line: Antibacterial activity against Escherichia coli MC4100 EC2026. It counts as functional. In a few lines:
as §1

pIC50: −log10 of the molar value. ≈ marks a conversion by molar mass, not a printed value.

In ChEMBL document CHEMBL1139087, “Structure-activity relationships of 3-aminoquinazolinediones, a new class of bacterial type-2 topoisomerase (DNA gyrase and topo IV) inhibitors” (Bioorg Med Chem Lett, 2007) one finds MIC and IC50 data, which are given here for 24 compounds.

Broadly, the MIC is the lowest concentration that inhibits growth of the organism. High values mean a need for much substance, low ones inhibition by little substance. For orientation: pIC50 means −log10 of the IC50, conventionally taken in molar units. Regarding `Cc1c(N2CCC(N)C2)c(F)cc2c(=O)n(N)c(=O)n(C3CC3)c12` (stereo not given), the minimum inhibitory concentration (MIC) in assay [1] came to 2 µg/mL (≈ 6 µM); in assay [3] it was 0.5 µg/mL (≈ 1.5 µM); in assay [4], 4 µg/mL (≈ 12 µM); in assay [5], 0.06 µg/mL (≈ 0.18 µM); in assay [6], 1 µg/mL (≈ 3 µM). For the same compound, the negative-log IC50 (pIC50) in assay [2] was 7.00.

With `NCC1CCN(c2c(F)cc3c(=O)n(N)c(=O)n(C4CC4)c3c2Cl)C1` (stereo not given), the MIC was determined as 0.25 µg/mL (≈ 0.68 µM) in assay [1]; 0.13 µg/mL (≈ 0.353 µM) in assay [3]; 0.5 µg/mL (≈ 1.36 µM) in assay [4]; 0.25 µg/mL (≈ 0.68 µM) in assay [5]; 4 µg/mL (≈ 10.9 µM) in assay [6]. Besides, the pIC50 in assay [2] was 6.52.

In the case of `NC1CCN(c2cc(F)c3c(=O)n(N)c(=O)n(C4CC4)c3c2F)C1` (stereo not given), the minimal inhibitory concentration (MIC) in assay [1] is over 64 µg/mL; in assay [3], over 64 µg/mL; in assay [4], over 64 µg/mL; in assay [5], 4 µg/mL (≈ 11.9 µM); in assay [6], 32 µg/mL (≈ 94.9 µM). Also, the negative logarithm of the IC50 (pIC50) in assay [2] is 4.77.

For `N[C@H]1CCN(c2cc3c(cc2F)c(=O)n(N)c(=O)n3CC2CC2)C1`, the MIC is over 64 µg/mL in assay [1]; over 64 µg/mL in assay [3]; over 64 µg/mL in assay [4]; 8 µg/mL (≈ 24 µM) in assay [5]; over 64 µg/mL in assay [6]. The pIC50 in assay [2] was 4.70.

As to `Cc1c(N2CC[C@@H]([C@H](C)N)C2)c(F)c(C(F)F)c2c(=O)n(N)c(=O)n(C3CC3)c12`, the minimum inhibitory concentration (MIC) came to 1 µg/mL (≈ 2.43 µM) in assay [1]; 0.25 µg/mL (≈ 0.608 µM) in assay [3]; 1 µg/mL (≈ 2.43 µM) in assay [4]; 1 µg/mL (≈ 2.43 µM) in assay [5]; 64 µg/mL (≈ 156 µM) in assay [6]. The pIC50 in assay [2] is 5.09.

In the case of `Cc1c(N2CC[C@@H]([C@H](C)N)C2)c(F)cc2c(=O)n(N)c(=O)n(C3CC3)c12`, the minimum inhibitory concentration (MIC) is 0.06 µg/mL (≈ 0.166 µM) in assay [1]; 0.015 µg/mL (≈ 0.0415 µM) in assay [3]; 0.06 µg/mL (≈ 0.166 µM) in assay [4]; 0.03 µg/mL (≈ 0.083 µM) in assay [5]; 1 µg/mL (≈ 2.77 µM) in assay [6]. Besides, in assay [2], the negative logarithm of the IC50 (pIC50) was 6.70.

In the case of `CC(=O)Nn1c(=O)c2cc(F)c(N3CCC(N)C3)c(Cl)c2n(C2CC2)c1=O` (stereo not given), the MIC in assay [1] was over 64 µg/mL; in assay [3], over 64 µg/mL; in assay [4], over 64 µg/mL; in assay [5], 2 µg/mL (≈ 5.05 µM); in assay [6], 64 µg/mL (≈ 162 µM). For the same compound, the negative-log IC50 (pIC50) in assay [2] is 5.00.

With `COc1c(N2CCC(N)C2)c(F)cc2c(=O)n(N)c(=O)n(C3CC3)c12` (stereo not given), the MIC is 8 µg/mL (≈ 22.9 µM) in assay [1]; 4 µg/mL (≈ 11.4 µM) in assay [3]; 8 µg/mL (≈ 22.9 µM) in assay [4]; 0.5 µg/mL (≈ 1.43 µM) in assay [5]; 4 µg/mL (≈ 11.4 µM) in assay [6]. The pIC50 in assay [2] is 5.37.

On to `CCOc1c(N2CCC(N)C2)c(F)cc2c(=O)n(N)c(=O)n(C3CC3)c12` (stereo not given), for which the minimum inhibitory concentration (MIC) is over 64 µg/mL in assay [1]; 64 µg/mL (≈ 176 µM) in assay [3]; over 64 µg/mL in assay [4]; 4 µg/mL (≈ 11 µM) in assay [5]; 32 µg/mL (≈ 88.1 µM) in assay [6]. The pIC50 in assay [2] was 4.96.

As for `N[C@H]1CCN(c2c(F)cc3c(=O)n(N)c(=O)n(C4CC4)c3c2C(F)(F)F)C1`, the MIC was 32 µg/mL (≈ 82.6 µM) in assay [1]; 4 µg/mL (≈ 10.3 µM) in assay [3]; 32 µg/mL (≈ 82.6 µM) in assay [4]; 0.25 µg/mL (≈ 0.645 µM) in assay [5]; 8 µg/mL (≈ 20.7 µM) in assay [6]. Further, the negative logarithm of the IC50 (pIC50) in assay [2] is 5.28.

Take `NC1CCN(c2c(F)cc3c(=O)n(N)c(=O)n(-c4ccc(F)cc4F)c3c2Cl)C1` (stereo not given): the MIC in assay [1] is over 64 µg/mL; in assay [3] it was over 64 µg/mL; in assay [4], over 64 µg/mL; in assay [5], 64 µg/mL (≈ 150 µM); in assay [6], over 64 µg/mL. Besides, in assay [2], the pIC50 is under 4.00.

For `Nc1c(F)c(N2CCC(N)C2)c(F)c2c1c(=O)n(N)c(=O)n2C1CC1` (stereo not given), the MIC in assay [1] was 64 µg/mL (≈ 182 µM); in assay [3], 32 µg/mL (≈ 90.8 µM); in assay [4] it was 32 µg/mL (≈ 90.8 µM); in assay [5], 1 µg/mL (≈ 2.84 µM); in assay [6], 8 µg/mL (≈ 22.7 µM). In addition, the pIC50 in assay [2] is 4.68.

With `CN[C@H]1CCN(c2c(F)cc3c(=O)n(NC)c(=O)n(C4CC4)c3c2Cl)C1`, the minimal inhibitory concentration (MIC) in assay [1] is over 64 µg/mL; in assay [3], over 64 µg/mL; in assay [4] it was over 64 µg/mL; in assay [5], 8 µg/mL (≈ 21 µM); in assay [6], over 64 µg/mL.

As for `NC1CCN(c2c(F)c(F)c3c(=O)n(N)c(=O)n(C4CC4)c3c2F)C1` (stereo not given), the MIC in assay [1] amounted to 32 µg/mL (≈ 90.1 µM); in assay [3], 16 µg/mL (≈ 45 µM); in assay [4] it was 16 µg/mL (≈ 45 µM); in assay [5] it was 0.5 µg/mL (≈ 1.41 µM); in assay [6], 2 µg/mL (≈ 5.63 µM). In addition, in assay [2], the pIC50 is 5.52.

`NCC1CCN(c2c(Cl)cc3c(=O)n(N)c(=O)n(C4CC4)c3c2Cl)C1` (stereo not given): the MIC in assay [1] is 4 µg/mL (≈ 10.4 µM); in assay [3], 2 µg/mL (≈ 5.2 µM); in assay [4] it was 4 µg/mL (≈ 10.4 µM); in assay [5], 0.5 µg/mL (≈ 1.3 µM); in assay [6], 16 µg/mL (≈ 41.6 µM). The negative-log IC50 (pIC50) in assay [2] is 5.92.

With `O=C(O)c1cn(C2CC2)c2cc(N3CCNCC3)c(F)cc2c1=O` [CIPROFLOXACIN], the minimum inhibitory concentration (MIC) came out at 0.4 µg/mL (≈ 1.21 µM) in assay [1], 2 µg/mL (≈ 6.04 µM) in assay [3] and 4 µg/mL (≈ 12.1 µM) in assay [4].

For `N[C@H]1CCN(c2cc3c(cc2F)c(=O)n(N)c(=O)n3C2CC2)C1`, the MIC in assay [1] is 32 µg/mL (≈ 100 µM); in assay [3], 16 µg/mL (≈ 50.1 µM); in assay [4], 64 µg/mL (≈ 200 µM); in assay [5], 1 µg/mL (≈ 3.13 µM); in assay [6], 8 µg/mL (≈ 25.1 µM). For the same compound, the pIC50 in assay [2] was 5.80.

As for `CC(C)n1c(=O)n(N)c(=O)c2cc(F)c(N3CCC(N)C3)c(Cl)c21` (stereo not given), the MIC in assay [1], in assay [3], in assay [4], in assay [5] and in assay [6] was over 64 µg/mL throughout. Besides, the negative logarithm of the IC50 (pIC50) in assay [2] is 4.01.

Consider `CCn1c(=O)n(N)c(=O)c2cc(F)c(N3CC[C@H](N)C3)cc21`, for which the minimal inhibitory concentration (MIC) in assay [1] is over 64 µg/mL; in assay [3], over 64 µg/mL; in assay [4], over 64 µg/mL; in assay [5] it was 16 µg/mL (≈ 52.1 µM); in assay [6], 64 µg/mL (≈ 208 µM). For the same compound, the pIC50 in assay [2] was 4.46.

Regarding `Cc1c(F)c(N2CC[C@@H]([C@H](C)N)C2)c(C)c2c1c(=O)n(N)c(=O)n2C1CC1`, the MIC was 0.06 µg/mL (≈ 0.16 µM) in assay [1]; 0.03 µg/mL (≈ 0.0799 µM) in assay [3]; 0.06 µg/mL (≈ 0.16 µM) in assay [4]; 0.03 µg/mL (≈ 0.0799 µM) in assay [5]; 2 µg/mL (≈ 5.33 µM) in assay [6]. Further, the pIC50 in assay [2] is 6.62.

With `NC1CCN(c2c(F)cc3c(=O)n(N)c(=O)n(C4CC4)c3c2F)C1` (stereo not given), the minimum inhibitory concentration (MIC) is 8 µg/mL (≈ 23.7 µM) in assay [1]; 4 µg/mL (≈ 11.9 µM) in assay [3]; 8 µg/mL (≈ 23.7 µM) in assay [4]; 0.25 µg/mL (≈ 0.741 µM) in assay [5]; 2 µg/mL (≈ 5.93 µM) in assay [6]. Also, in assay [2], the negative logarithm of the IC50 (pIC50) was 5.89.

Regarding `NC1CCN(c2c(F)cc3c(=O)n(N)c(=O)n(C4CCC4)c3c2Cl)C1` (stereo not given), the MIC in assay [1] is over 64 µg/mL; in assay [3], over 64 µg/mL; in assay [4] it was over 64 µg/mL; in assay [5] it was 2 µg/mL (≈ 5.44 µM); in assay [6], 16 µg/mL (≈ 43.5 µM). Also, the negative-log IC50 (pIC50) in assay [2] is 4.64.

Take `CN[C@H]1CCN(c2c(F)cc3c(=O)n(N)c(=O)n(C4CC4)c3c2Cl)C1`: the MIC is 16 µg/mL (≈ 43.5 µM) in assay [1]; 8 µg/mL (≈ 21.8 µM) in assay [3]; 16 µg/mL (≈ 43.5 µM) in assay [4]; 0.5 µg/mL (≈ 1.36 µM) in assay [5]; 4 µg/mL (≈ 10.9 µM) in assay [6]. Further, the negative logarithm of the IC50 (pIC50) in assay [2] is 5.21.

As to `N[C@H]1CCN(c2c(F)cc3c(=O)n(N)c(=O)n(C4CC4)c3c2Cl)C1`, the MIC in assay [1] amounted to 4 µg/mL (≈ 11.3 µM); in assay [3] it was 2 µg/mL (≈ 5.65 µM); in assay [4] it was 2 µg/mL (≈ 5.65 µM); in assay [5], 0.13 µg/mL (≈ 0.367 µM); in assay [6], 0.5 µg/mL (≈ 1.41 µM). Besides, the negative-log IC50 (pIC50) in assay [2] was 6.40.
